A word on the pKi: it is the Ki on a negative log10 scale, so that one unit is a factor of ten.

pKi: −log10 of the molar value.

Assay [1] deals with Insulin-like growth factor-binding protein 3 (Homo sapiens, UniProt P17936). The assay can be described thus: Inhibitory activity against Insulin-like growth factor binding protein 3. The gist of the method: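 IGFBP-3 purified from human plasma (0.5 pmol, 2.5 nM added) incubated 2 h at room temperature with [125I]hIGF-I (30,000 cpm) and compound in 0.02% NP-40/PBS pH 7.2, in duplicate. Complex precipitated with ice-cold 20% BSA plus 20% PEG-8000 and centrifuged; pellet counted by γ-counter. Ki calculated from inhibition of binding.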

In assay [2] the target is Insulin-like growth factor-binding protein 5 (Homo sapiens, UniProt P24593). The assay can be described thus: The compound was tested for binding affinity against Insulin-like growth factor binding protein 5. In short, it runs like this:
(§1)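 Human IGFBP-1, -2, -4, -5 or -6 expressed in Sf9 insect cells (baculovirus), purified on hIGF-II affinity column then reversed-phase HPLC. 0.5 pmol binding protein incubated with [125I]hIGF-I (30,000 cpm) and increasing compound concentrations, 2 h at room temperature, in 0.02% NP-40/PBS pH 7.2, in duplicate. Complex precipitated with BSA/PEG; pellet radioactivity counted to give dose–response curves.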

Assay [3] deals with T1, Insulin-like growth factor-binding protein 6 (Homo sapiens, UniProt P24592).
T1 sequence (P24592 whole entry): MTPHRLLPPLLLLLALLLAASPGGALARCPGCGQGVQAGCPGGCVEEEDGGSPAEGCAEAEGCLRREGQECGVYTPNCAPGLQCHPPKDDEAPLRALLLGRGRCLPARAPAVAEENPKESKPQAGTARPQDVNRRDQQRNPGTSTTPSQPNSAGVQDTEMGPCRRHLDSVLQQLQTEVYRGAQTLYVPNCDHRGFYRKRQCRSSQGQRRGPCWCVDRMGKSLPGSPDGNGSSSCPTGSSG
The assay can be described thus: The compound was tested for binding affinity against Insulin-like growth factor binding protein 6. In short, it runs like this: as §1

Assay [4] has as its target T2, Insulin-like growth factor-binding protein 1 (Homo sapiens, UniProt P08833).
T2 sequence (P08833 whole entry): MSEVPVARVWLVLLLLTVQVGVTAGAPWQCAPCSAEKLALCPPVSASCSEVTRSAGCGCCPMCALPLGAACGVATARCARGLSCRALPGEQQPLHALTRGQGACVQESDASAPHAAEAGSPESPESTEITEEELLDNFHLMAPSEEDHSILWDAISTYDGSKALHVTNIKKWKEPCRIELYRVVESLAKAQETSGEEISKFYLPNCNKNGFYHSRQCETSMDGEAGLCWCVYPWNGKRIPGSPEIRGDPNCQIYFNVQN
The assay can be described thus: The compound was tested for binding affinity against insulin-like growth factor binding protein 1. The gist of the method:
as §1

The target of assay [5] is T3, Insulin-like growth factor-binding protein 4 (Homo sapiens, UniProt P22692).
T3 sequence (P22692 whole entry): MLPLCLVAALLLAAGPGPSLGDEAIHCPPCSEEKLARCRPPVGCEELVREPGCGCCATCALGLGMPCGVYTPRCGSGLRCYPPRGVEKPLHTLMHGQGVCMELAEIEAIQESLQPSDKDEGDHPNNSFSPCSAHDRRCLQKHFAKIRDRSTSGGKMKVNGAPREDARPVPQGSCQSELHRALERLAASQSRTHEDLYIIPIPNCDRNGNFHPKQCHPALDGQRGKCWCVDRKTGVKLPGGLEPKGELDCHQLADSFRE
In words: The compound was tested for binding affinity against Insulin-like growth factor binding protein 4. The gist of the method: as §1

Assay [6] concerns the target T4, Insulin-like growth factor-binding protein 2 (Homo sapiens, UniProt P18065).
T4 sequence (P18065 whole entry): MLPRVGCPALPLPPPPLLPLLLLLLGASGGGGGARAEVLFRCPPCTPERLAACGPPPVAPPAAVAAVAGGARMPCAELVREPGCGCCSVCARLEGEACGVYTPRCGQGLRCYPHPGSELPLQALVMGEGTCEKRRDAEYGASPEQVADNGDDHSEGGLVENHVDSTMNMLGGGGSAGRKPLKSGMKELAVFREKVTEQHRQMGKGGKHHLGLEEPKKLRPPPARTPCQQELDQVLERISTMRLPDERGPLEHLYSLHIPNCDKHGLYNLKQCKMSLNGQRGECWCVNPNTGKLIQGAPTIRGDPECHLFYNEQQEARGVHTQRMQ
The assay can be described thus: The compound was tested for binding affinity against insulin-like growth factor binding protein 2. The gist of the method:
as §1

Insulin-like growth factor-binding protein 3, sequence (P17936 whole entry): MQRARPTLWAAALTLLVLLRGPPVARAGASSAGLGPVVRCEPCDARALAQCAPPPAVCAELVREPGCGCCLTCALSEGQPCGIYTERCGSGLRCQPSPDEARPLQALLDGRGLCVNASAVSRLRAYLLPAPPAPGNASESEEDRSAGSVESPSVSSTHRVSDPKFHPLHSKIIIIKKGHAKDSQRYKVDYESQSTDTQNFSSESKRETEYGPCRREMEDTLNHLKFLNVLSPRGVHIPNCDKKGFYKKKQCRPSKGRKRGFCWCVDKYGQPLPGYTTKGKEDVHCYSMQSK
Insulin-like growth factor-binding protein 5, sequence (P24593 whole entry): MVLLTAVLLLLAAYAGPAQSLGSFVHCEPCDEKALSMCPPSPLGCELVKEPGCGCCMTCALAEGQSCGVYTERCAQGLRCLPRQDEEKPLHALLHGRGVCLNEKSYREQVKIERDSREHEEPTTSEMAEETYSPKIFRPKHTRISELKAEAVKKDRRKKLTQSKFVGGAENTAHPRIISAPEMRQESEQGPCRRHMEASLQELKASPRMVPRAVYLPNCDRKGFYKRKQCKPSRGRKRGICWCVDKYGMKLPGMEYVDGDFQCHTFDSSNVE

Regarding `COc1ccc(C(=O)c2[nH]c(=O)cc3cc(OC)c(OC)cc23)cc1OC`, in assay [1], the pKi is < 5.00.

`COc1cc2c(C(=O)c3ccc(O)c(O)c3)nc(C(=O)O)cc2c(Br)c1O` showed a pKi in assay [1] of 7.15.

On to `CCOC(=O)c1cc2cc(OC)c(OC)cc2c(C(=O)c2ccc(OC)c(OC)c2)n1`, for which the pKi in assay [1] was < 5.00.

For `O=C(O)c1cc2cc(O)c(O)cc2c(C(=O)c2cccc3ccccc23)n1`, in assay [1], the negative logarithm of the Ki (pKi) was 7.57.

Turning to `O=C(O)c1cc2cc(O)c(O)cc2c(C(=O)c2ccc(Cl)cc2Cl)n1`, the pKi in assay [1] is 7.36.

`O=C(c1ccc(O)c(O)c1)c1nccc2cc(O)c(O)cc12` had a pKi in assay [1] of 7.24.

In the case of `O=C(c1ccc(O)c(O)c1)c1nc(O)cc2cc(O)c(O)cc12`, the pKi was 7.68 in assay [2]; 7.07 in assay [3]; 7.55 in assay [1]; 7.47 in assay [4]; 8.21 in assay [5]; 7.77 in assay [6].

`O=C(O)c1cc2cc(O)c(O)cc2c(C(=O)c2ccc3ccccc3c2)n1` had a pKi in assay [1] of 7.89.

Regarding `COc1ccc(C(=O)c2nc(C(=O)O)cc3cc(OC)c(OC)cc23)cc1O`, the pKi in assay [1] is < 5.00.

`COc1cc2cc(C(=O)O)nc(C(=O)c3ccc(O)c(O)c3)c2c(Br)c1O` had a pKi in assay [1] of 6.85.

`O=C(O)c1cc2cc(O)c(O)cc2c(C(=O)c2ccc3c(c2)OCO3)n1` had a pKi in assay [1] of 7.15.

Consider `O=C(O)c1cc2cc(O)c(O)cc2c(C(=O)c2ccc(O)c(O)c2)n1`, for which the pKi is 8.28 in assay [2]; 7.63 in assay [3]; 8.25 in assay [1]; 8.29 in assay [4]; 8.98 in assay [5]; 8.68 in assay [6].

Consider `Oc1cc2cc(O)c(O)cc2c(Cc2ccc(O)c(O)c2)n1`, for which the pKi in assay [1] was 7.54.

For `COc1cc2cc(C(=O)O)nc(C(=O)c3ccc(O)c(O)c3)c2cc1OC`, the negative-log Ki (pKi) in assay [1] was < 5.00.

For the compound `COc1ccc(C(=O)c2nc(C(=O)O)cc3cc(OC)c(O)cc23)cc1O`, the pKi in assay [1] was 6.49.

`O=C(O)c1cc2cc(O)c(O)cc2c(Cc2ccc(O)c(O)c2)n1` had a pKi in assay [1] of 8.12.

Source of the values: ChEMBL document CHEMBL1134274, “Discovery of a series of nonpeptide small molecules that inhibit the binding of insulin-like growth factor (IGF) to IGF-binding proteins” (J Med Chem, 2001).
